The values below come from PubChem BioAssay AID602146 (NMMLSC, 2011).

The assay concerns SCC-12F cells, EGF-induced EGFR degradation, Western blot. The experiment in a line: EGFR lysosomal turnover delay in cells – SCC-12F cells, Western blot, mechanism study for Ras-related GTPase inhibitor project (AID 602146). The settings on record: at 100 µM, stronger effect = higher value; for EGFR remaining fraction at 60 min: measured here: 60 min time point. The essentials:
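Reagent: EGF stimulation at 20 nM after compound pretreatment | Dosing: Compound at 10–100 µM during starvation and pretreatment | Timing: 2 h pretreatment, 0–2 h EGF exposure | Signal: EGFR Western blot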
For orientation: Immunoblotting shows a protein as a band on a membrane.

Molecules are shown by their SMILES.

For the compound `COc1cccc(C(=O)NC(=S)Nc2sc3c(c2C(=O)O)CC(C)(C)OC3)c1`, the EGFR remaining fraction at 120 min was 1.24 and the EGFR remaining fraction at 60 min is 0.651.
`CC1(C)Cc2c(sc(NC(=S)NC(=O)c3ccc(Br)cc3)c2C(=O)O)CO1`: the EGFR remaining fraction at 120 min was 0.643 and the EGFR remaining fraction at 60 min was 0.696.
For `CC1(C)Cc2c(sc(NC(=S)NC(=O)c3ccc(F)cc3)c2C(=O)O)CO1` the same measures were 0.241 and 0.561.
